From paper PMC6624406 (British Journal of Clinical Pharmacology, 2019)

Columns and labels:
[1] = tested on: HIV‐1; conditions: cited from earlier work
[2] = Safety and tolerability; type: in vivo, human; conditions: for Participants reporting at least 1 AE: n = 16
Method in brief: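 Phase I open-label two-part study in opioid-dependent, HIV-seronegative adults on stable once-daily opioid maintenance, 16 per part. Usual dose alone on day 1, then with test compound 600 mg ER BID on days 2–9, confined day -1 to day 10. Safety assessed by AE reports, vital signs (screening, days 1, 5, 10), ECG/physical exam (screening, day 1, day 10) and clinical labs (days 5, 9).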

[3] = type: in vivo; conditions: human, plasma, oral
[4] = human, in vivo; cited from earlier work
[5] = Part 1, while receiving MET with FTR
[6] = Part 2, while receiving BUP/NLX with FTR

Row | Structure (SMILES) | Decline in HIV‐1 RNA ([1]; 8 days of functional FTR monotherapy, FTR 600 mg ER BID) [log10 copies/mL] | Rate of HIV virological suppression ([1]; FTR with an optimized background therapy for 24 and 48 weeks) [%] | Tolerability ([2]; FTR 600 mg ER BID coadministered with MET or BUP/NLX) | Participants reporting headache [2, 5] [%] | Participants reporting nausea [2, 5] [%] | Participants reporting at least 1 AE ([2]; Part 1, while receiving MET with FTR 600 mg ER BID) [%] | Participants reporting headache [2, 6] [%] | Participants reporting nausea [2, 6] [%] | Participants reporting at least 1 AE ([2]; Part 2, while receiving BUP/NLX with FTR 600 mg ER BID) [%] | AUC [3] [ng·h/mL] | concentration at 12 h ([3]; TMR C12, geometric mean (coefficient of variation [%]), FTR 600 mg ER BID coadministered with BUP/NLX) [ng/mL] | Cmax ([3]; TMR Cmax, geometric mean (coefficient of variation [%]), FTR 600 mg ER BID coadministered with BUP/NLX) [ng/mL] | Accumulation [4] [fold]
1 | COc1cnc(-n2cnc(C)n2)c2c1c(C(=O)C(=O)N1CCN(C(=O)c3ccccc3)CC1)cn2COP(=O)(O)O [FTR, Fostemsavir] | 0.8 | 54 | well tolerated | 12.5 | 12.5 | 62.5 | 6.3 | 18.8 | 50.0 | – | – | – | –
2 | COc1cnc(-n2cnc(C)n2)c2[nH]cc(C(=O)C(=O)N3CCN(C(=O)c4ccccc4)CC3)c12 [TMR, temsavir] | – | – | – | – | – | – | – | – | – | 9760 | 468 | 2050 | < 2
